Laboratory results from ChEMBL document CHEMBL1140721, “Development of potent purine-derived nitrile inhibitors of the trypanosomal protease TbcatB” (J Med Chem, 2008).

Key:
Trypanosoma brucei = assay: Antitrypanosomal activity against Trypanosoma brucei; format: functional, organism-based
Summary of the method: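 Culture-adapted bloodstream T. brucei grown in HMI-9 with pen/strep, 10% heat-inactivated FBS and 10% Serum Plus at 37 °C, 5% CO2, diluted to 1 × 10^4 cells/mL. Inhibitor added from DMSO, 48 h at 37 °C, then 1 h room-temperature equilibration. Cell Titer Glo luminescence read after 8 min. Quadruplicate. IC50 by curve fitting. Values shift up to 10-fold with FBS lot.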

Cathepsin B = Cathepsin B (Homo sapiens, UniProt P07858); assay: Inhibition of human liver cathepsin B
Summary of the method: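 Human liver enzyme at 0.56 ng/mL final in sodium acetate pH 5.5 buffer with 4 mM DTT, 0.01% Triton X-100, 0.5 mM EDTA. 20 min room-temperature preincubation with inhibitor, then Z-Arg-Arg-AMC (10 µM final). Quadruplicate. Sigmoidal IC50 fit.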

[1] = target: T1, Cathepsin B-like cysteine protease (Trypanosoma brucei, UniProt Q6R7Z5); assay: Inhibition of Trypanosoma brucei cathepsin B-like cysteine protease
T1 sequence (Q6R7Z5 whole entry): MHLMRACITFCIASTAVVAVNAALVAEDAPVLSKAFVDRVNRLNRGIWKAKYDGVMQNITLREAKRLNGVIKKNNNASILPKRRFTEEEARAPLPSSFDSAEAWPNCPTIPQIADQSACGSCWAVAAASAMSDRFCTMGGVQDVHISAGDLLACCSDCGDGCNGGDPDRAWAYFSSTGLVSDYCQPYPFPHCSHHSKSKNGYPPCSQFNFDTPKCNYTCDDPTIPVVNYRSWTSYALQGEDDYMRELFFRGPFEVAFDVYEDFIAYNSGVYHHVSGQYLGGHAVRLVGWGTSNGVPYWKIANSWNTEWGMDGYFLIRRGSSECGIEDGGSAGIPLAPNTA
Summary of the method: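 Recombinant TbcatB zymogen expressed in Pichia pastoris, purified by HIC and anion exchange, titrated with CA074; 35 nM final. Inhibitor preincubated 20 min at room temperature, then Z-Phe-Arg-AMC (10 µM final). Initial rate from fluorescence (ex 350/em 460 nm) over 10 min. Triplicate. Sigmoidal IC50 fit.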

Procathepsin L = Procathepsin L (Homo sapiens, UniProt P07711); assay: Inhibition of human liver cathepsin L
Procathepsin L, sequence (P07711 whole entry): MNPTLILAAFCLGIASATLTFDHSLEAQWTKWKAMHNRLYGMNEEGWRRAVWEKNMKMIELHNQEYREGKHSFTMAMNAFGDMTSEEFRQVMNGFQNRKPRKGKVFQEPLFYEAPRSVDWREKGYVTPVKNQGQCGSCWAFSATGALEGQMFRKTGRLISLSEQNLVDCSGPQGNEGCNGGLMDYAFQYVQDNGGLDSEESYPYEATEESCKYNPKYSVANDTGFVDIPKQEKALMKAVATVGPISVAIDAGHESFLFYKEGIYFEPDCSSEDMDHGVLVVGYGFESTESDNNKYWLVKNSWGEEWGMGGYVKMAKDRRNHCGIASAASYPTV
Summary of the method: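 Inhibitor preincubated 20 min at room temperature before Z-Phe-Arg-AMC (10 µM final). Initial rate from fluorescence (ex 350/em 460 nm) over 10 min. Quadruplicate. Sigmoidal IC50 fit.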

Row | SMILES | IC50 (Trypanosoma brucei) | IC50 (Cathepsin B) | IC50 [1] | IC50 (Procathepsin L)
1 | N#Cc1nc(NC2CCCCC2)c2ncn(C3CCCCC3)c2n1 | 1.4 µM | 23.6 µM | 8.3 µM | 3.3 µM
2 | N#Cc1nc(NCc2ccc(Cl)cc2)c2ncn(CC3CCCCC3)c2n1 | > 10 µM | > 30 µM | > 25 µM | > 30 µM
